Measured values taken from ChEMBL document CHEMBL4732249, “Design, synthesis and biological evaluation of 2-aminoquinazolin-4(3H)-one derivatives as potential SARS-CoV-2 and MERS-CoV treatments” (Bioorg Med Chem Lett, 2021).

Key:
[1] = system: SARS-CoV-2; assay: Antiviral activity against SARS-CoV-2 infected in African green monkey Vero cells assessed as inhibition of viral infection by measuring nucleocapsid protein level by immunofluorescence microscopic analysis; type: functional, organism-based; details: Severe acute respiratory syndrome coronavirus 2, Vero
[2] = system: Vero; assay: Cytotoxicity against African green monkey Vero cells assessed as reduction of cell viability by WST-1 assay; type: cell-based; details: chlorocebus sabaeus
[3] = Selective index, ratio of CC50 for African green monkey Vero cells to IC50 for SARS-CoV-2 infected in African green monkey Vero cells
[4] = system: Middle East respiratory syndrome-related coronavirus; assay: Antiviral activity against MERS-CoV infected in African green monkey Vero cells assessed as inhibition of viral infection by measuring reduction in spike protein level by immunofluorescence microscopic analysis; type: functional, organism-based
[5] = Selective index, ratio of CC50 for African green monkey Vero cells to IC50 for MERS-CoV infected in African green monkey Vero cells
[6] = Stability in mouse microsomes assessed as as parent compound remaining after 30 mins; type: ADME, Microsome; details: read-out: Stabilty
Outline: (§1)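 Liver microsomes from human, mouse and rat were used. The read-out is percent of parent compound remaining after 30 min incubation.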

[7] = Stability in rat microsomes assessed as as parent compound remaining after 30 mins; type: ADME, Microsome; details: read-out: Stabilty; outline: as §1
[8] = Stability in human microsomes assessed as as parent compound remaining after 30 mins; type: ADME, Microsome; details: read-out: Stabilty; outline: as §1
[9] = system: HFL1; assay: Cytotoxicity against human HFL-1 cells; type: cell-based
[10] = Cytotoxicity against CHO-K1 cells; type: cell-based, Cricetulus griseus; details: chinese hamster
[11] = Cytotoxicity against mouse NCTC clone 929 cells; type: cell-based
[12] = Cytotoxicity against mouse NIH3T3 cells; type: cell-based
[13] = molecular target: hERG (KCNH2) (Homo sapiens, UniProt Q12809); assay: Inhibition of human ERG at 10 uM relative to control
Chain of hERG (KCNH2) (Q12809 whole entry): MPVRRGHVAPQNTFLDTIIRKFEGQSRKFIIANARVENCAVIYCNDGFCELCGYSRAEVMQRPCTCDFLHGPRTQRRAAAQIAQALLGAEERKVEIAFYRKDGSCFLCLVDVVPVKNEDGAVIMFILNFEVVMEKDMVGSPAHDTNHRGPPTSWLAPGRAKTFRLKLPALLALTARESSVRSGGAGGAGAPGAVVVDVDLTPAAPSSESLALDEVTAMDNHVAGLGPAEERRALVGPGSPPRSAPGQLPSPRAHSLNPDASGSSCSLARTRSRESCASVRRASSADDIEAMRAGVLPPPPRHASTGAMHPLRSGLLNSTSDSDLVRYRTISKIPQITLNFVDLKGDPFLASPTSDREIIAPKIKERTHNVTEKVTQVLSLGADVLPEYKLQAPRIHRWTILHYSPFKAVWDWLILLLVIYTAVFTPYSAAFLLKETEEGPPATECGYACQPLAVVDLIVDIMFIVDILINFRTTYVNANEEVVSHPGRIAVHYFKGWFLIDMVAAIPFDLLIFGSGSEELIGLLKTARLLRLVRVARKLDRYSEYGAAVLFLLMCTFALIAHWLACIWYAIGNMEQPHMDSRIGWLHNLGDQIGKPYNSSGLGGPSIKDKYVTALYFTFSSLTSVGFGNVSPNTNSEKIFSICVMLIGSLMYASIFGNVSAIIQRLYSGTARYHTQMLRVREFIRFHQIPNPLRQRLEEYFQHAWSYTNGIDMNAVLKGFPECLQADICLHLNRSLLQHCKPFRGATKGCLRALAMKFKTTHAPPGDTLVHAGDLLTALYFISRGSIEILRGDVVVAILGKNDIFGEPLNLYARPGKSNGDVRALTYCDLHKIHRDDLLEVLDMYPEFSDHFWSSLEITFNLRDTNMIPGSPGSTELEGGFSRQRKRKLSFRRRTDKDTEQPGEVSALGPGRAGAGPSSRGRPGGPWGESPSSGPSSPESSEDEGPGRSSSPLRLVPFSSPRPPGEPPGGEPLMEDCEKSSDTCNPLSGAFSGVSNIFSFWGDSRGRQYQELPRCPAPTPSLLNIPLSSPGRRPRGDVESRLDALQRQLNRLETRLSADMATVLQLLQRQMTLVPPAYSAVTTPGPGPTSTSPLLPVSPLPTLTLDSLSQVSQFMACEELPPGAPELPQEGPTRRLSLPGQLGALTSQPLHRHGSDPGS

[14] = Protein binding in rat plasma at 5 uM; type: ADME, cell-free
[15] = molecular target: T1, CYP1A2 (Homo sapiens, UniProt P05177); assay: Inhibition of CYP1A2 (unknown origin) at 10 uM relative to control; type: ADME
T1 sequence (P05177 whole entry): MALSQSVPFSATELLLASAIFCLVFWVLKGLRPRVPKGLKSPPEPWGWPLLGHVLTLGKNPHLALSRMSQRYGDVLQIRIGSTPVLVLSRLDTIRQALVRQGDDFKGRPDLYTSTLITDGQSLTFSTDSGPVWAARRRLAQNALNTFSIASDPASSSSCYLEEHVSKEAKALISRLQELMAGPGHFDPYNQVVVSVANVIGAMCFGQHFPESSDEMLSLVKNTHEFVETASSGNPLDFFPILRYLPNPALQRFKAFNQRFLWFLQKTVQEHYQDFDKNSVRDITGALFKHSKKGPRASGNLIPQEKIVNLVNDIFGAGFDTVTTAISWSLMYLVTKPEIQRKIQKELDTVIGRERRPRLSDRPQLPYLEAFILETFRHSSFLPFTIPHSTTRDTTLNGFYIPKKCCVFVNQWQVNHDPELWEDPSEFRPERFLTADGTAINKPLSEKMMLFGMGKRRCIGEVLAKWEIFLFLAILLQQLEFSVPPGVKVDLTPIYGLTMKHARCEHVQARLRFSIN

[16] = molecular target: CYP2C9 (Homo sapiens, UniProt P11712); assay: Inhibition of CYP2C9 (unknown origin) at 10 uM relative to control; type: ADME
Chain of CYP2C9 (P11712 whole entry): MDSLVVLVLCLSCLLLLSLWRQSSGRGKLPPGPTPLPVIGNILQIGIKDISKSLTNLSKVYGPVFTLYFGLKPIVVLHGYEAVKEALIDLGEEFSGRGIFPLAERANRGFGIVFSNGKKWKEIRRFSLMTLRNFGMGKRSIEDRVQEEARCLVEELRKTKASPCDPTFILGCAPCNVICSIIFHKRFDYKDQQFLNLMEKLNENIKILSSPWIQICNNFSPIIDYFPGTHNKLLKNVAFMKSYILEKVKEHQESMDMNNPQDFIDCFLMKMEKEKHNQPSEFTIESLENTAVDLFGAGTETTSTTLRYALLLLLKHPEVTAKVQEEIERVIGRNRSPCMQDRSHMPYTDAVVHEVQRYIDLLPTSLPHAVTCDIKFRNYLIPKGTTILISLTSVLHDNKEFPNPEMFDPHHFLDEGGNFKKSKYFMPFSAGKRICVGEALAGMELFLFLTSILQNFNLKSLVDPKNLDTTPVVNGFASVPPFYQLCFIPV

[17] = molecular target: CYP2C19 (Homo sapiens, UniProt P33261); assay: Inhibition of CYP2C19 (unknown origin) at 10 uM relative to control; type: ADME
Chain of CYP2C19 (P33261 whole entry): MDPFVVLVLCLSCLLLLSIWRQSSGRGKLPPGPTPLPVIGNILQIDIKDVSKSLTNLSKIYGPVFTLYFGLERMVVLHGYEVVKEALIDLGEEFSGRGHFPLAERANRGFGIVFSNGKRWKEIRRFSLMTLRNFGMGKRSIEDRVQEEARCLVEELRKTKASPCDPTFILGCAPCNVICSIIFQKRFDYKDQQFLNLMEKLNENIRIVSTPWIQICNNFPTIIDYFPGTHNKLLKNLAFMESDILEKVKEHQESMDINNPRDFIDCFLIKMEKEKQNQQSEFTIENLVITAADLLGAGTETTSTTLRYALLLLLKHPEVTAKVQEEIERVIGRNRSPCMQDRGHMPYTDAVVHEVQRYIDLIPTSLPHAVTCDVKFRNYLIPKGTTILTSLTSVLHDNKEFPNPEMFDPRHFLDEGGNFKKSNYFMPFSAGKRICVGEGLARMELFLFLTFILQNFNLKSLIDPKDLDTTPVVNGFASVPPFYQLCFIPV

[18] = molecular target: CYP2D6 (Homo sapiens, UniProt P10635); assay: Inhibition of CYP2D6 (unknown origin) at 10 uM relative to control; type: ADME
Chain of CYP2D6 (P10635 whole entry): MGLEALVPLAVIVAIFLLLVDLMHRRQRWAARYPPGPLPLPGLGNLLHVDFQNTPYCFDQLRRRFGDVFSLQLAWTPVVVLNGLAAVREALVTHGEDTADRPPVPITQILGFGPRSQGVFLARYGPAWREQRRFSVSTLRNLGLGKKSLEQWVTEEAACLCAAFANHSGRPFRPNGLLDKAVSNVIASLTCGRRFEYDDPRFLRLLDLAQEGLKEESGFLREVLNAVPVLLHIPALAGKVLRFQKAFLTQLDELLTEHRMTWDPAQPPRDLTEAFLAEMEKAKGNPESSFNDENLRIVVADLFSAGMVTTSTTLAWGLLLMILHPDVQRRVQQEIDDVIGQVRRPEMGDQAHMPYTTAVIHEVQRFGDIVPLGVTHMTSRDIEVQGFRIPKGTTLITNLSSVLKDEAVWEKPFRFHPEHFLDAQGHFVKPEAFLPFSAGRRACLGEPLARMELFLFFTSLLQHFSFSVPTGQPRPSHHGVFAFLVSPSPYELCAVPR

[19] = molecular target: CYP3A4 (Homo sapiens, UniProt P08684); assay: Inhibition of CYP3A4 (unknown origin) at 10 uM relative to control; type: ADME
Chain of CYP3A4 (P08684 whole entry): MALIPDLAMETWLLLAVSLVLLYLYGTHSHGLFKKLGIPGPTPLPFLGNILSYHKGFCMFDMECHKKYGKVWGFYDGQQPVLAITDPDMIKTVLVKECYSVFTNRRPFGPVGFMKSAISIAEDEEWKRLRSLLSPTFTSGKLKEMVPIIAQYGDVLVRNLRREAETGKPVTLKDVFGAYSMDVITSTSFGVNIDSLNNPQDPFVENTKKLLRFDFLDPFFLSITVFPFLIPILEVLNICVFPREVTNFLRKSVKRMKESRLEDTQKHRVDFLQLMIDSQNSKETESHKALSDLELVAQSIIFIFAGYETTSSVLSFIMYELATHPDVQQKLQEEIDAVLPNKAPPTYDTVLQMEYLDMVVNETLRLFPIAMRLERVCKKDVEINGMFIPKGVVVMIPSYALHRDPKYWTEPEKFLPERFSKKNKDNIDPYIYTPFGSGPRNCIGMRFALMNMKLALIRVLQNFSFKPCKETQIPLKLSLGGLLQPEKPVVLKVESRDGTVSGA

[20] = Tmax in rat at 10 mg/kg, po; type: ADME, organism-based; details: in vivo
Outline: (§2)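 Rats were dosed orally at 10 mg/kg. Values are the mean of experiments using three rats.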

[21] = Half life in rat at 10 mg/kg, po; type: ADME, organism-based; details: in vivo; outline: as §2
[22] = AUC in rat at 10 mg/kg, po; type: ADME, organism-based; parameters: dose 10 mg/kg; details: in vivo; outline: as §2
[23] = Oral bioavailability in rat at 10 mg/kg; type: ADME, organism-based; details: in vivo
Outline: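 Rats received oral dosing at 10 mg/kg alongside intravenous dosing at 2 mg/kg. Values are the mean of experiments using three rats.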

[24] = Half life in rat at 5 mg/kg, iv; type: ADME, organism-based; details: in vivo
[25] = AUC in rat at 5 mg/kg, iv; type: ADME, organism-based; parameters: dose 5 mg/kg; details: in vivo
[26] = Clearance in rat at 5 mg/kg, iv; type: ADME, organism-based; details: in vivo
[27] = Volume of distribution at steady state in rat at 5 mg/kg, iv; type: ADME, organism-based; details: in vivo, read-out: Vdss

Structure (SMILES): O=c1[nH]c(Nc2ccccc2F)nc2cc(Cl)ccc12
- IC50 [1]: > 25 µM
- CC50 [2]: > 25 µM
- Ratio CC50/IC50 [3]: 1

Structure (SMILES): O=c1[nH]c(Nc2cccc(O)c2)nc2cc(Cl)ccc12
- IC50 [1]: > 25 µM
- CC50 [2]: > 25 µM
- Ratio CC50/IC50 [3]: 1

Structure (SMILES): Cc1cc(C)c2nc(Nc3cc(Cl)cc(Cl)c3)[nH]c(=O)c2c1
- IC50 [1]: > 25 µM
- CC50 [2]: > 25 µM
- Ratio CC50/IC50 [3]: 1

Structure (SMILES): O=c1[nH]c(Nc2cc(Cl)cc(Cl)c2)nc2cc(O)ccc12
- IC50 [1]: > 25 µM
- CC50 [2]: > 25 µM
- Ratio CC50/IC50 [3]: 1

Structure (SMILES): Nc1ccc2c(=O)[nH]c(Nc3cc(Cl)cc(Cl)c3)nc2c1
- IC50 [1]: > 25 µM
- CC50 [2]: > 25 µM
- Ratio CC50/IC50 [3]: 1

Structure (SMILES): O=c1[nH]c(Nc2cc(F)cc(F)c2)nc2c(Cl)ccc(Cl)c12
- IC50 [1]: 0.33 µM
- CC50 [2]: > 25 µM
- Ratio CC50/IC50 [3]: 76
- IC50 [4]: 0.79 µM
- Ratio CC50/IC50 [5]: 31

Structure (SMILES): O=c1[nH]c(Nc2cccc(F)c2)nc2cc(Cl)ccc12
- IC50 [1]: 1.4 µM
- CC50 [2]: > 25 µM
- Ratio CC50/IC50 [3]: 18

Structure (SMILES): O=c1[nH]c(Nc2cc(Cl)cc(Cl)c2)nc2cccc(O)c12
- IC50 [1]: 0.15 µM
- CC50 [2]: > 25 µM
- Ratio CC50/IC50 [3]: 168
- IC50 [4]: 1.02 µM
- remaining at 0.5 h [6]: 42%
- remaining at 0.5 h [7]: 54%
- remaining at 0.5 h [8]: 55%
- CC50 [9]: 9.6 µM
- CC50 [10]: 28 µM
- CC50 [11]: 27 µM
- CC50 [12]: 60 µM
- inhibition at 10 µM [13]: 28%
- PPB [14]: 97%
- inhibition at 10 µM [15]: 65%
- inhibition at 10 µM [16]: 34%
- inhibition at 10 µM [17]: 12%
- inhibition at 10 µM [18]: 46%
- inhibition at 10 µM [19]: 65%
- Tmax [20]: 1 h
- half-life [21]: 42 h
- AUC [22]: 1010 ng·h/mL
- bioavailability [23]: 7.8%
- half-life [24]: 9.2 h
- AUC [25]: 6500 ng·h/mL
- clearance [26]: 11.2 mL/min/kg
- Vd [27]: 6.8 L/kg
- Ratio CC50/IC50 [5]: 25

Structure (SMILES): O=c1[nH]c(Nc2cc(O)cc(O)c2)nc2cc(Cl)ccc12
- IC50 [1]: > 25 µM
- CC50 [2]: > 25 µM
- Ratio CC50/IC50 [3]: 1

Structure (SMILES): O=c1[nH]c(Nc2cc(Cl)cc(Cl)c2)nc2cc(N3CCOCC3)ccc12
- IC50 [1]: > 25 µM
- CC50 [2]: > 25 µM
- Ratio CC50/IC50 [3]: 1

Structure (SMILES): O=c1[nH]c(N2CCCCC2)nc2cc(Cl)ccc12
- IC50 [1]: > 25 µM
- CC50 [2]: > 25 µM
- Ratio CC50/IC50 [3]: 1

Structure (SMILES): O=c1[nH]c(Nc2cc(F)cc(F)c2)nc2cc(O)ccc12
- IC50 [1]: > 25 µM
- CC50 [2]: > 25 µM
- Ratio CC50/IC50 [3]: 1

Structure (SMILES): O=c1[nH]c(Nc2cccc(C(F)(F)F)c2)nc2cc(Cl)ccc12
- IC50 [1]: 0.68 µM
- CC50 [2]: > 25 µM
- Ratio CC50/IC50 [3]: 37

Structure (SMILES): COc1cccc2nc(Nc3cc(Cl)cc(Cl)c3)[nH]c(=O)c12
- IC50 [1]: > 25 µM
- CC50 [2]: > 25 µM
- Ratio CC50/IC50 [3]: 1

Structure (SMILES): O=c1[nH]c(Nc2cc(Cl)cc(Cl)c2)nc2c(Cl)ccc(Cl)c12
- IC50 [1]: 0.35 µM
- CC50 [2]: > 25 µM
- Ratio CC50/IC50 [3]: 71
- IC50 [4]: 0.62 µM
- Ratio CC50/IC50 [5]: 42

Structure (SMILES): N#Cc1cccc(Nc2nc3cc(Cl)ccc3c(=O)[nH]2)c1
- IC50 [1]: 1.7 µM
- CC50 [2]: > 25 µM
- Ratio CC50/IC50 [3]: 15

Structure (SMILES): COc1cccc(Nc2nc3cc(Cl)ccc3c(=O)[nH]2)c1
- IC50 [1]: 11 µM
- CC50 [2]: > 25 µM
- Ratio CC50/IC50 [3]: 2.3

Structure (SMILES): Nc1ccc2c(=O)[nH]c(Nc3cc(F)cc(F)c3)nc2c1
- IC50 [1]: > 25 µM
- CC50 [2]: > 25 µM
- Ratio CC50/IC50 [3]: 1

Structure (SMILES): O=c1[nH]c(Nc2cc(Cl)cc(Cl)c2)nc2c(Cl)c(Cl)ccc12
- IC50 [1]: 0.24 µM
- CC50 [2]: > 25 µM
- Ratio CC50/IC50 [3]: 103
- IC50 [4]: 0.88 µM
- Ratio CC50/IC50 [5]: 31
